What was measured:
[1] = system: Rattus norvegicus; assay: Antialzheimer activity in Sprague-Dawley rat assessed as amyloid beta 42 level in CSF at 10 mg/kg, po at 7 hrs by ELISA relative to control; type: functional
Summary of the method: (§1)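 Male Sprague-Dawley rats (180-220 g), fasted overnight, were given 10 mg/kg by gastric intubation as a 5 mg/mL suspension in 0.5% methocellulose. At 2, 4, 7 and 25 h, 50 μL CSF was taken from the cisterna magna under isoflurane, then brain was collected. Aβ37/38/40/42 were measured by MesoScale Discovery sandwich immunoassays. Results are mean % change versus T = 0 h, n = 5.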

[2] = system: Rattus norvegicus; assay: Antialzheimer activity in Sprague-Dawley rat assessed as amyloid beta 40 level in brain at 10 mg/kg, po at 2 hrs by ELISA relative to control; type: functional; summary of the method: as §1
[3] = system: Canis familiaris; assay: Antialzheimer activity in beagle dog assessed as amyloid beta 42 level in cerebrospinal fluid at 20 mg/kg, po at 4 hrs by ELISA relative to control
[4] = system: Rattus norvegicus; assay: Antialzheimer activity in Sprague-Dawley rat assessed as amyloid beta 40 level in CSF at 10 mg/kg, po at 25 hrs by ELISA relative to control; type: functional; summary of the method: as §1
[5] = Plasma concentration in CD1 mouse at 10 mg/kg, po at 24 hrs by LC-MS/MS analysis; type: ADME, organism-based; parameters: dose 10 mg/kg, route oral
Summary of the method: (§2)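 Mice received a single 10 or 30 mg/kg oral dose. Plasma was sampled at several time points up to 48 h, with EDTA plasma obtained by centrifugation at 1900g, 10 min, 4 °C. Compound was quantified by LC-MS/MS, n = 4.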

[6] = target: Cytochrome P450 2D6 (Homo sapiens, UniProt P10635); assay: Inhibition of CYP2D6 in human liver microsomes using dextrometorphan as substrate; type: ADME, Microsome
Sequence of Cytochrome P450 2D6 (P10635 whole entry): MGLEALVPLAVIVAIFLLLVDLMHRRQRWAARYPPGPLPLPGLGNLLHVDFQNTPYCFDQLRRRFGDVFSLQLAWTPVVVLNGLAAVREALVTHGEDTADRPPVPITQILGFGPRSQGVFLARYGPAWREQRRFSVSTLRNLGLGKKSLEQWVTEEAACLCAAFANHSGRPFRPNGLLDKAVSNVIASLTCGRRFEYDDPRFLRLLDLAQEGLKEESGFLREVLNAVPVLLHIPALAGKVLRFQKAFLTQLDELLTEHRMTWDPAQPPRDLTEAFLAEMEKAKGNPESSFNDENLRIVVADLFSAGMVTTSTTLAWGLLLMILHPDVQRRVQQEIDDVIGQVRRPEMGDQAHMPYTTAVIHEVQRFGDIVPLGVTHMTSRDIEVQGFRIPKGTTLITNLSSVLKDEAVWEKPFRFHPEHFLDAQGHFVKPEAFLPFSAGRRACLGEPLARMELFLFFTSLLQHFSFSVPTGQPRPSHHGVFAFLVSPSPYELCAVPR

[7] = target: T1, Cytochrome P450 1A2 (Homo sapiens, UniProt P05177); assay: Inhibition of CYP1A2 in human liver microsomes using phenacetin as substrate; type: ADME, Microsome
T1 sequence (P05177 whole entry): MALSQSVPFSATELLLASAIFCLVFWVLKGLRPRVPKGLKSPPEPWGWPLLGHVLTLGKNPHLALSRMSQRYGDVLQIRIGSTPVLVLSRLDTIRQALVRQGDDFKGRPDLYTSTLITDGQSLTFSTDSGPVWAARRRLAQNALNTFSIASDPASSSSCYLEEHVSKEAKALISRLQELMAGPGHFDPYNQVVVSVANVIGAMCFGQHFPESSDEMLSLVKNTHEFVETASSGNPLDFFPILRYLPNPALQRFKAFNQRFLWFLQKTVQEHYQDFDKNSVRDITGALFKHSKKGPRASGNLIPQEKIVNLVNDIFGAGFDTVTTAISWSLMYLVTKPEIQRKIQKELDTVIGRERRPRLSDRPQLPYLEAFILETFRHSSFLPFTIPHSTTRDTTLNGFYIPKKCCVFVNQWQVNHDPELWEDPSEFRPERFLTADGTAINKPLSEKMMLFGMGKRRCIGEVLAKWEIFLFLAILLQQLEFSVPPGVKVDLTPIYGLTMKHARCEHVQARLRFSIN

[8] = system: Rattus norvegicus; assay: Antialzheimer activity in Sprague-Dawley rat assessed as amyloid beta 40 level in CSF at 10 mg/kg, po at 4 hrs by ELISA relative to control; type: functional; summary of the method: as §1
[9] = system: Rattus norvegicus; assay: Antialzheimer activity in Sprague-Dawley rat assessed as amyloid beta 38 level in CSF at 10 mg/kg, po at 2 hrs by ELISA relative to control; type: functional; summary of the method: as §1
[10] = system: Rattus norvegicus; assay: Antialzheimer activity in Sprague-Dawley rat assessed as amyloid beta 38 level in brain at 10 mg/kg, po at 25 hrs by ELISA relative to control; type: functional; summary of the method: as §1
[11] = system: Mus musculus; assay: Antialzheimer activity in CD1 mouse assessed as amyloid beta 38 level in brain at 30 mg/kg, po at 24 hrs by ELISA relative to control; type: functional
Summary of the method: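 Male CD1 SPF mice, fasted overnight, got a single oral dose of 10 or 30 mg/kg. At each time point the right brain hemisphere was homogenized in 0.4% DEA/50 mM NaCl with protease inhibitors and spun at 221300g for 50 min. The supernatant was neutralized with Tris-HCl pH 6.8. Aβ38 or Aβ42 was read by sandwich ELISA with a fluorogenic peroxidase substrate (ex 320/em 420 nm). Results are mean % change versus T = 0 h, n = 4.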

[12] = system: Rattus norvegicus; assay: Antialzheimer activity in Sprague-Dawley rat assessed as amyloid beta 42 level in CSF at 10 mg/kg, po at 4 hrs by ELISA relative to control; type: functional; summary of the method: as §1
[13] = system: Rattus norvegicus; assay: Antialzheimer activity in Sprague-Dawley rat assessed as amyloid beta 37 level in brain at 10 mg/kg, po at 2 hrs by ELISA relative to control; type: functional; summary of the method: as §1
[14] = system: Rattus norvegicus; assay: Antialzheimer activity in Sprague-Dawley rat assessed as amyloid beta 37 level in CSF at 10 mg/kg, po at 25 hrs by ELISA relative to control; type: functional; summary of the method: as §1
[15] = target: Cytochrome P450 3A4 (Homo sapiens, UniProt P08684); assay: Inhibition of CYP3A4 in human liver microsomes using testosterone as substrate; type: ADME, Microsome
Sequence of Cytochrome P450 3A4 (P08684 whole entry): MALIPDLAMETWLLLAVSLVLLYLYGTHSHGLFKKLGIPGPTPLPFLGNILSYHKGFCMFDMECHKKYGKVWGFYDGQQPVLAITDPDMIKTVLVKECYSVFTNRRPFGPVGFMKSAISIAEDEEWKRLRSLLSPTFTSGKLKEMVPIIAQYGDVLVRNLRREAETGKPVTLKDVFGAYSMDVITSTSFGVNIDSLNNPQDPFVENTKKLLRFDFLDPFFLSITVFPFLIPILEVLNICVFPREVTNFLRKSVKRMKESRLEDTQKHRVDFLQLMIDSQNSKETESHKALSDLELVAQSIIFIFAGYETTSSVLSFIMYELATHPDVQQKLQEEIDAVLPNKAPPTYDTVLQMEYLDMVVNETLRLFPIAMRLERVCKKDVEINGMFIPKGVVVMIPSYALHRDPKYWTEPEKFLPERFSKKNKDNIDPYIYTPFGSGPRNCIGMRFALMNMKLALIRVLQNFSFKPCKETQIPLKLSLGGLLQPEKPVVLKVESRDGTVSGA

[16] = Drug uptake in CD1 mouse brain at 30 mg/kg, po at 24 hrs by LC-MS/MS analysis; type: ADME, organism-based; parameters: dose 30 mg/kg, route oral; conditions: read-out: Drug uptake
Summary of the method: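 Overnight-fasted male CD1 mice received one oral dose (10 or 30 mg/kg) in 20% Captisol. After sacrifice, the left brain hemisphere was stored at −18 °C. Compound level was quantified by a qualified LC-MS/MS method, alongside EDTA plasma spun at 1900g, 4 °C. n = 4 per time point.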

[17] = Plasma concentration in CD1 mouse at 10 mg/kg, po at 8 hrs by LC-MS/MS analysis; type: ADME, organism-based; parameters: dose 10 mg/kg, route oral; summary of the method: as §2
[18] = system: Rattus norvegicus; assay: Antialzheimer activity in Sprague-Dawley rat assessed as amyloid beta 37 level in brain at 10 mg/kg, po at 25 hrs by ELISA relative to control; type: functional; summary of the method: as §1
[19] = system: Rattus norvegicus; assay: Antialzheimer activity in Sprague-Dawley rat assessed as amyloid beta 38 level in CSF at 10 mg/kg, po at 25 hrs by ELISA relative to control; type: functional; summary of the method: as §1
[20] = system: Rattus norvegicus; assay: Antialzheimer activity in Sprague-Dawley rat assessed as amyloid beta 42 level in brain at 10 mg/kg, po at 25 hrs by ELISA relative to control; type: functional; summary of the method: as §1
[21] = system: Rattus norvegicus; assay: Antialzheimer activity in Sprague-Dawley rat assessed as amyloid beta 42 level in brain at 10 mg/kg, po at 2 hrs by ELISA relative to control; type: functional; summary of the method: as §1
[22] = Thermodynamic solubility in buffer at pH 7.4; type: physicochemical; conditions: read-out: Therm_solubility
Summary of the method: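 Thermodynamic solubility was measured in pH 4.0 and pH 7.4 buffers, 0.01 N HCl, and fasted-state and fed-state simulated intestinal fluids (FaSSIF, FeSSIF). Results are in […].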

Work on COc1nc(Nc2cccc3c2nc(-c2ccc(F)cc2)n3C)ccc1-n1cnc(C)c1 yielded an Activity [1] of 57%, an Activity [2] of 77% and an Activity [3] of 81%. It also gave an Activity [4] of 83%, a concentration at 24 h [5] of 4 nM and an IC50 [6] of 3.6 µM. The IC50 [7] was greater than 30 µM, the Activity [8] was 60% and the Activity [9] was 162%. For the same molecule, the Activity [10] was 105%, the Activity [11] was 101% and the Activity [12] was 66%. For the same molecule, the Activity [13] was 502%, the Activity [14] was 124% and the IC50 [15] was 2.9 µM. It also gave a concentration at 24 h [16] of 440 nM, a concentration at 8 h [17] of 2700 nM and an Activity [18] of 128%. The Activity [19] was 110%, the Activity [20] was 92% and the Activity [21] was 75%. It also gave a solubility thermodynamic [22] of less than 1 µg/mL.

From ChEMBL document CHEMBL2176900, “Design and synthesis of a novel series of bicyclic heterocycles as potent γ-secretase modulators” (J Med Chem, 2012)
